# In ChEMBL document CHEMBL1122835, “Synthesis and pharmacology of the potent angiotensin-converting enzyme inhibitor N-[1(S)-(ethoxycarbonyl)-3-phenylpropyl]-(S)-alanyl-(S)-pyroglutamic acid” (J Med Chem, 1985):
# Experiments:
# Rattus norvegicus [1] = assay: Activity against the bradykinin Response in anesthetized normotensive rat, administered intravenously at dose 0.010 mg/kg; type: functional; conditions: dose 0.01 mg/kg; route intravenous
# In short: (§1)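 Anesthetized (pentobarbital/barbital ip) male Charles River CD rats, 380–500 g, kept at 37 °C. Femoral artery blood pressure recorded. Control depressor response to bradykinin 1 μg/kg iv, then cumulative iv drug in 0.9% saline (1 mL/kg), 0.0033–0.27 mg/kg. Bk challenge 5 min after each dose. ED50 = dose giving a 50% change from control, by linear regression; N = 8.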
# Rattus norvegicus [2] = assay: Activity against the bradykinin Response in anesthetized normotensive rat, administered intravenously at dose 0.030 mg/kg; type: functional; conditions: dose 0.03 mg/kg; route intravenous; in short: as §1
# Canis familiaris [3] = assay: Effect on pressor response of angiotensin I in conscious dog at 60-65 min, dose 0.5 mg/kg administered orally; type: functional, Canis lupus familiaris; conditions: route oral
# In short: (§2)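 Conscious fasted mongrel dogs of both sexes, 6.8–15.3 kg, with femoral cannulas. Drug given orally in 0.25% methylcellulose with 3% glycerin (2 mL/kg), n = 4 per dose. AI 0.3, AII 0.1 and NE 1 μg/kg iv challenges. The second pre-dose set served as control; response measured at 60–65 min post-dose.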
# Rattus norvegicus [4] = assay: Change in heart rate was determined in renal hypertensive rat, administered orally at a dose 100 mg/kg; type: functional; conditions: route oral
# In short: (§3)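 Renal hypertensive rats were prepared by clipping the left renal artery (0.22-mm clip) in 4-week-old male CD rats and held 6 weeks. Overnight-fasted rats were dosed orally with aqueous solution (5 mL/kg), water as control. Tail-cuff systolic pressure and heart rate measured 2 h post-dose. ANOVA with Duncan's test; ED30 by linear regression.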
# Rattus norvegicus [5] = assay: Percent change was determined in bradykinin depressor response in anesthetized normotensive rat, administered intravenously at dose 0.0033 mg/kg; type: functional; conditions: route intravenous; in short: as §1
# Rattus norvegicus [6] = assay: Activity against the bradykinin Response in anesthetized normotensive rat, administered intravenously at dose 0.0033 mg/kg; type: functional; conditions: route intravenous; in short: as §1
# Rattus norvegicus [7] = assay: Percent decrease in angiotensin I pressor response was measured in rat, administered intravenously at dose 0.27 mg/kg; type: functional; conditions: route intravenous
# In short: (§4)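 Anesthetized (pentobarbital Na 15 mg/kg + barbital 220 mg/kg ip), tracheotomized male Charles River CD rats, 380–500 g, femoral cannulas, heated board at 37 °C. Control pressor responses to angiotensin I 0.3 μg/kg then angiotensin II 0.1 μg/kg iv; drug iv in 0.9% saline (free base), AI and AII repeated at 5-min intervals, cumulative 0.01–0.81 mg/kg. Peak arterial pressure rise versus control.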
# Rattus norvegicus [8] = assay: Effect on systolic blood pressure was determined in renal hypertensive rat, administered orally at a dose 3 mg/kg; type: functional, Artery; conditions: route oral; in short: as §3
# Canis familiaris [9] = assay: Effect on pressor response of angiotensin II in conscious dog at 60-65 min, dose 2 mg/kg administered orally; type: functional, Canis lupus familiaris; conditions: route oral; in short: as §2
# Canis familiaris [10] = assay: Effect on pressor response of angiotensin I in conscious dog at 60-65 min, dose 1 mg/kg administered orally; type: functional, Canis lupus familiaris; conditions: route oral; in short: as §2
# Rattus norvegicus [11] = species on record: Rattus norvegicus; assay: Dose required to reduce systolic blood pressure by 30 mmHg in renal hypertensive rat; type: functional; conditions: Artery; in short: as §3
# Rattus norvegicus [12] = assay: Change in heart rate was determined in renal hypertensive rat, administered orally at a dose 10 mg/kg; type: functional; conditions: route oral; in short: as §3
# Rattus norvegicus [13] = assay: Effect on systolic blood pressure was determined in renal hypertensive rat, administered orally at a dose 10 mg/kg; type: functional, Artery; conditions: route oral; in short: as §3
# Rattus norvegicus [14] = assay: Change in heart rate was determined at a dose 10 mg/kg; type: functional
# In short: (§5)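 Male SHR, 13 weeks old, given HCTZ 25 mg/kg po in 0.25% methylcellulose daily for 3 days. Drug given orally in water (5 mL/kg) 1 h after the third dose. Tail-cuff systolic pressure and pulse-count heart rate taken 1.5 h later after 20 min warming at 38 °C. ANOVA with Duncan's test; ED30 by linear regression.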
# Rattus norvegicus [15] = assay: Decrease in systolic blood pressure of Spontaneous Hypertensive Rats (SHR) pretreated with hydrochlorothiazide upon oral administration at 10 mm/kg; type: functional, Artery; in short: as §5
# Rattus norvegicus [16] = assay: Percent decrease in angiotensin I pressor response was measured in rat, administered intravenously at dose 0.81 mg/kg; type: functional; conditions: route intravenous; in short: as §4
# Canis familiaris [17] = assay: Effect on pressor response of angiotensin I in anesthetized dog, dose 0.9 mg/kg administered intravenously; type: functional, Canis lupus familiaris; conditions: route intravenous
# In short: (§6)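 Mongrel dogs, 7.3–15.5 kg, anesthetized with barbital/pentobarbital iv, tracheotomized and vagotomized, n = 4. Cumulative iv doses in saline (0.2 mL/kg) spaced 30 min apart. AI and AII 1 μg/kg iv challenges given after each dose; the second pre-dose set served as control.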
# Canis familiaris [18] = assay: Effect on pressor response of angiotensin I in anesthetized dog, dose 0.3 mg/kg administered intravenously; type: functional, Canis lupus familiaris; conditions: route intravenous; in short: as §6
# Rattus norvegicus [19] = assay: Hypotensive activity was determined in low-sodium treated rat, dose 30 mg/kg administered orally at 5 hr; type: functional; conditions: route oral
# In short: (§7)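 Male CD rats, 11 weeks old, kept on a sodium-deficient diet for 3 weeks and fasted overnight, were dosed orally with aqueous solutions (5 mL/kg), water as control. Systolic pressure measured by tail cuff at the stated post-dose time. ANOVA with Duncan's test.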
# Rattus norvegicus [20] = assay: Percent decrease in angiotensin I pressor response was measured in rat, administered intravenously at dose 0.010 mg/kg; type: functional; conditions: dose 0.01 mg/kg; route intravenous; in short: as §4
# Rattus norvegicus [21] = assay: Effect on vasopressor response caused by angiotensin I (AI) in anesthetized normotensive rat, administered intravenously at dose 0.010 mg/kg; type: functional; conditions: dose 0.01 mg/kg; route intravenous
# In short: (§8)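 Male Charles River CD rats, 380–500 g, anesthetized with pentobarbital Na 15 mg/kg plus barbital 220 mg/kg ip, held at 37 °C. Femoral artery pressure recorded. AI 0.3 μg/kg and AII 0.1 μg/kg given iv as challenges. Cumulative iv drug in saline, 0.01–0.81 mg/kg, each dose followed by AI/AII challenges at 5-min intervals. ED50 = 50% change from control response, by linear regression.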
# Rattus norvegicus [22] = assay: Percent change was determined in bradykinin depressor response in anesthetized normotensive rat, administered intravenously at dose 0.010 mg/kg; type: functional; conditions: dose 0.01 mg/kg; route intravenous
# In short: (§9)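 Male Charles River CD rats (380–500 g), pentobarbital Na 15 mg/kg plus barbital 220 mg/kg ip, tracheotomized, femoral artery/vein cannulated, kept at 37 °C. Control bradykinin 1 μg/kg iv depressor response, separate from angiotensin tests; drug iv in 0.9% saline (1 mL/kg, free base) 10 min later, Bk 5 min after each cumulative dose (0.0033–0.27 mg/kg). Maximum fall in arterial pressure versus control response; N = 8.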
# Rattus norvegicus [23] = assay: Percent change was determined in bradykinin depressor response in anesthetized normotensive rat, administered intravenously at dose 0.090 mg/kg; type: functional; conditions: dose 0.09 mg/kg; route intravenous; in short: as §9
# Rattus norvegicus [24] = assay: Percent decrease in angiotensin I pressor response was measured in rat, administered intravenously at dose 0.090 mg/kg; type: functional; conditions: dose 0.09 mg/kg; route intravenous; in short: as §4
# Rattus norvegicus [25] = assay: Effect on vasopressor response caused by angiotensin I (AI) in anesthetized normotensive rat, administered intravenously at dose 0.81 mg/kg; type: functional; conditions: route intravenous; in short: as §8
# Canis familiaris [26] = assay: Effect on pressor response of angiotensin II in anesthetized dog, dose 0.9 mg/kg administered intravenously; type: functional, Canis lupus familiaris; conditions: route intravenous; in short: as §6
# Rattus norvegicus [27] = assay: Hypotensive activity was determined in low-sodium treated rat, dose 10 mg/kg administered orally at 2 hr; type: functional; conditions: route oral; in short: as §7
structure (smiles),measurement,setting,value
CCOC(=O)[C@H](CCc1ccccc1)N[C@@H](C)C(=O)N1C(=O)CC[C@H]1C(=O)O,Response,Rattus norvegicus [1],-58 mmHg
same,Response,Rattus norvegicus [2],-61 mmHg
same,Blood pressure,Canis familiaris [3],47 mmHg
same,Heart rate,Rattus norvegicus [4],454 beats min-1
same,Change,Rattus norvegicus [5],22%
same,Response,Rattus norvegicus [6],-44 mmHg
same,Decrease,Rattus norvegicus [7],63%
same,Activity,Rattus norvegicus [8],220 mmHg
same,Blood pressure,Canis familiaris [9],40 mmHg
same,Blood pressure,Canis familiaris [10],23 mmHg
same,ED30,Rattus norvegicus [11],5.9 mg/kg
same,Heart rate,Rattus norvegicus [12],438 beats min-1
same,Activity,Rattus norvegicus [13],204 mmHg
same,Heart rate,Rattus norvegicus [14],369 beats min-1
same,Blood pressure,Rattus norvegicus [15],189 mmHg
same,Decrease,Rattus norvegicus [16],92%
same,Blood pressure,Canis familiaris [17],28 mmHg
same,Blood pressure,Canis familiaris [18],46 mmHg
same,Activity,Rattus norvegicus [19],132 mmHg
same,Decrease,Rattus norvegicus [20],6%
same,Response,Rattus norvegicus [21],45 mmHg
same,Change,Rattus norvegicus [22],61%
same,Change,Rattus norvegicus [23],69%
same,Decrease,Rattus norvegicus [24],31%
same,Response,Rattus norvegicus [25],4 mmHg
same,Blood pressure,Canis familiaris [26],73 mmHg
same,Activity,Rattus norvegicus [27],148 mmHg
